Measurements published in ChEMBL document CHEMBL3102735, “Enhancing the pharmacodynamic profile of a class of selective COX-2 inhibiting nitric oxide donors” (Bioorg Med Chem, 2014).
The source made the active and inactive calls. The calls are words filed in the database; no cut-off is given here.

Columns and labels:
[1] = system: Liver; assay: Induction of nitric oxide production in Wistar rat liver homogenate assessed as nitrate level at 1 mM; assay type: functional, tissue-based; conditions: TDE = time-dependent effect
[2] = system: Liver; assay: Induction of nitric oxide production in Wistar rat liver homogenate assessed as NOx level at 1 mM; assay type: functional, tissue-based; conditions: TDE = time-dependent effect
[3] = system: Liver; assay: Induction of nitric oxide production in Wistar rat liver homogenate assessed as nitrite level at 1 mM; assay type: functional, tissue-based; conditions: TDE = time-dependent effect
[4] = system: Liver; assay: Induction of nitric oxide production in Wistar rat liver homogenate assessed as NOx level at 1 mM after 1 to 150 mins; assay type: functional, tissue-based
[5] = system: Liver; assay: Induction of nitric oxide production in Wistar rat liver homogenate assessed as nitrite level at 1 mM after 1 to 150 mins; assay type: functional, tissue-based
[6] = system: Liver; assay: Induction of nitric oxide production in Wistar rat liver homogenate assessed as nitrate level at 1 mM after 1 to 150 mins; assay type: functional, tissue-based
[7] = system: Thoracic aorta; assay: Ex vivo vasorelaxant activity in Wistar rat endothelium thoracic aortic ring assessed as reduction of KCl-induced contraction at 0.001 uM to 10 uM relative to control; assay type: functional
Summary of the method: (§1)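 Endothelium-denuded thoracic aortic rings from male Wistar rats (250–350 g) in oxygenated Tyrode-type buffer at 37 °C, isometric tension recording. Rings precontracted with 30 mM KCl, then 3-fold increasing compound concentrations (1 nM–10 µM) added, also with 1 µM ODQ preincubated. Emax as % of KCl tone; pIC50; mean ± SE of 6–10 experiments.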

[8] = system: Thoracic aorta; assay: Ex vivo vasorelaxant activity in Wistar rat endothelium thoracic aortic ring assessed as reduction of KCl-induced contraction in presence of guanylate cyclase inhibitor ODQ; assay type: functional; summary of the method: as §1
[9] = system: Thoracic aorta; assay: Ex vivo vasorelaxant activity in Wistar rat endothelium thoracic aortic ring assessed as reduction of KCl-induced contraction; assay type: functional, tissue-based; summary of the method: as §1
[10] = target: T1, Prostaglandin G/H synthase 2 (Homo sapiens, UniProt P35354); parameters: species or system Blood
T1 sequence (P35354 whole entry): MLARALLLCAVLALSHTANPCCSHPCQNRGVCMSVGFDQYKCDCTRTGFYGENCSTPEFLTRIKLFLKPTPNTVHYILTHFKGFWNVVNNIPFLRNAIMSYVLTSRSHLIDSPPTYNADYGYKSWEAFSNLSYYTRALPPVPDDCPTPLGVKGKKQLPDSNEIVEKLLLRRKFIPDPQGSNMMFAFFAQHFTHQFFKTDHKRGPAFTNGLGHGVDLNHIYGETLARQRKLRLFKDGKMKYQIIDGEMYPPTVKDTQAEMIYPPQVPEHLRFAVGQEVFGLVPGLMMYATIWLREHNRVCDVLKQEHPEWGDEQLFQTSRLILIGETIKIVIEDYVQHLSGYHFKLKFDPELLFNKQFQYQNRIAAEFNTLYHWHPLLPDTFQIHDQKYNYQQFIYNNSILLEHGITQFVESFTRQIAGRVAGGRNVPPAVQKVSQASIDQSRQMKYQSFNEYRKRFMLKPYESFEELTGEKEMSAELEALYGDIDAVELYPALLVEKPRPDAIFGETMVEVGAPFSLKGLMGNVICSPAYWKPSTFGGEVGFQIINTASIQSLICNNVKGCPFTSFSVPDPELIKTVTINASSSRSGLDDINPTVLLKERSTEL

[11] = target: Prostaglandin G/H synthase 1 (Homo sapiens, UniProt P23219); assay: Inhibition of COX-1 in human whole blood assessed as thromboxane B2 production by RIA
Chain of Prostaglandin G/H synthase 1 (Homo sapiens, UniProt P23219) (P23219 whole entry): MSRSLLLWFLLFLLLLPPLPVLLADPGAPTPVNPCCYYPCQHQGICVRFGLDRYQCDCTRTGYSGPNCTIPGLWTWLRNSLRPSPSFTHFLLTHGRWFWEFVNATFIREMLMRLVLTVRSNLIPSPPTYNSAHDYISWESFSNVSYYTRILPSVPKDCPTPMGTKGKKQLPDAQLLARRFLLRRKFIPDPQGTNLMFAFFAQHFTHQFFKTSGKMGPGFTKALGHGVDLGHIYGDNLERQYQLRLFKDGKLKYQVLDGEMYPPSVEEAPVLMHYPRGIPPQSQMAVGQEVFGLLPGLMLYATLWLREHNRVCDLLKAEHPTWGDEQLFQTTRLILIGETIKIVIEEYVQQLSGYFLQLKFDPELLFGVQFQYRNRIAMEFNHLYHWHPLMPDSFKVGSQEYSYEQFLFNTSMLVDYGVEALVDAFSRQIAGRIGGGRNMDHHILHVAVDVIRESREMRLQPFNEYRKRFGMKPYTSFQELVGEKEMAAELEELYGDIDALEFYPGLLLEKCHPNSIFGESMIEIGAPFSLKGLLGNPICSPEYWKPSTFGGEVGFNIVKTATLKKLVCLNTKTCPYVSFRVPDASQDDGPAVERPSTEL

[12] = system: Mus musculus; assay: Analgesic activity in po dosed Swiss albino mouse assessed as reduction of acetic acid-induced writhing measured every 10 mins after 5 mins of administration; assay type: functional, organism-based
Summary of the method: (§2)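 Male Swiss albino mice (23–25 g), compound given orally in CMC vehicle; writhing induced by 0.6% acetic acid (10 mL/kg) ip. Stretching movements counted for 10 min, starting 5 min after administration; percent reduction versus CMC-treated animals.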

[13] = system: J774; assay: Selectivity index, ratio of IC50 for COX-1 to IC50 for COX-2 in mouse J774 cells; assay type: cell-based
Summary of the method: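 J774 macrophages stimulated 24 h with E. coli LPS (10 µg/mL) to induce COX-2, with or without compound (0.01–10 µM); supernatant PGE2 by RIA. Triplicate wells, three experiments, percent inhibition versus control, IC50 by sigmoidal fit; selectivity as COX-1/COX-2 IC50 ratio.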

[14] = target: T2, Prostaglandin G/H synthase 1 (Mus musculus, UniProt P22437); assay: Inhibition of COX-1 in mouse J774 cells using arachidonic acid as substrate assessed as inhibition of prostaglandin E2 production preincubated for 15 mins followed by substrate addition measured after 30 mins by RIA; assay type: cell-based
T2 sequence (P22437 whole entry): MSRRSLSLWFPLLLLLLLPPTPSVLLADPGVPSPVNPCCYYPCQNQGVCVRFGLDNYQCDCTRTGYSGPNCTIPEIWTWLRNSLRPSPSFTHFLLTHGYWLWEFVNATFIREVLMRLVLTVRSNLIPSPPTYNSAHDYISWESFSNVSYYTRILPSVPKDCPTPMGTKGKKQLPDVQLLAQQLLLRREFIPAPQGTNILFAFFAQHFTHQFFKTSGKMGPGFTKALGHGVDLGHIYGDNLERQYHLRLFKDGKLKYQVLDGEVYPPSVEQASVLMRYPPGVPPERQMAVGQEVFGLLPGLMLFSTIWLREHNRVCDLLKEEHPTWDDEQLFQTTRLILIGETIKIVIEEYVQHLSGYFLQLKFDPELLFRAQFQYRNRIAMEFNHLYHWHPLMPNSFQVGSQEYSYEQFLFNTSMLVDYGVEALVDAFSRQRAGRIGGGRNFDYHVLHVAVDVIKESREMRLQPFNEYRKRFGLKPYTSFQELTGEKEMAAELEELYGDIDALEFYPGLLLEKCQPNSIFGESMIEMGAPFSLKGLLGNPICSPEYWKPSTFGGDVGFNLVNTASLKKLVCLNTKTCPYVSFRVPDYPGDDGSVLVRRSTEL
Summary of the method: (§3)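 J774 murine macrophages pretreated 15 min with compound (10 µM; lower concentrations 0.01–1 µM where needed), then incubated 30 min at 37 °C with 15 µM arachidonic acid; supernatant PGE2 measured by RIA. Triplicate wells, mean of three experiments of percent inhibition versus control; IC50 by sigmoidal fit.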

[15] = target: T3, Prostaglandin G/H synthase 2 (Mus musculus) (UniProt Q05769); assay: Inhibition of LPS-induced COX-2 in mouse J774 cells using arachidonic acid as substrate assessed as inhibition of prostaglandin E2 production at 10 uM preincubated for 15 mins followed by substrate addition measured after 30 mins by RIA; assay type: cell-based
T3 sequence (whole entry): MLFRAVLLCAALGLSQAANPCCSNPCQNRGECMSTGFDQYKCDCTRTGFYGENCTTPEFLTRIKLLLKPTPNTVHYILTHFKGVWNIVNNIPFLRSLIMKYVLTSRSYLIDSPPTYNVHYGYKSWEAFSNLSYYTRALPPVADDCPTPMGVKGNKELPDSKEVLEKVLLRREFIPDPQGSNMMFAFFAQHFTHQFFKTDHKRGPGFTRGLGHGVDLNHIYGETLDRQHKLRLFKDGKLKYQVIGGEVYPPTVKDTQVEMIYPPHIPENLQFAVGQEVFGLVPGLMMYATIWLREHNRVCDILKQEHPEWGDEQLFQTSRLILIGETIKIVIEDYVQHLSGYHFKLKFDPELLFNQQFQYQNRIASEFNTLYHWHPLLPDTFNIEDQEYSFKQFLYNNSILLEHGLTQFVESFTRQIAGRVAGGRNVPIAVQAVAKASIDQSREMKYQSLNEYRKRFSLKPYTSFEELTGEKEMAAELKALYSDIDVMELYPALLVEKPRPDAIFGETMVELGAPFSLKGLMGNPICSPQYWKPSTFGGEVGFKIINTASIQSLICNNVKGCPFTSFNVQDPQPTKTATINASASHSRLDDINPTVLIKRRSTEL

[16] = target: T4, Prostaglandin G/H synthase 1 (Mus musculus) (UniProt P22437); assay: Inhibition of COX-1 in mouse J774 cells using arachidonic acid as substrate assessed as inhibition of prostaglandin E2 production at 10 uM preincubated for 15 mins followed by substrate addition measured after 30 mins by RIA; assay type: cell-based; summary of the method: as §3
T4 sequence (whole entry): T2 sequence (P22437 whole entry)

[17] = system: Mus musculus; assay: Analgesic activity in Swiss albino mouse assessed as reduction of acetic acid-induced writhing at 10 mg/kg, po measured every 10 mins after 5 mins of administration relative to control; assay type: functional; parameters: scale not given: the % may be the effect or the level left; summary of the method: as §2
[18] = system: Mus musculus; assay: Analgesic activity in Swiss albino mouse assessed as reduction of acetic acid-induced writhing at 20 mg/kg, po measured every 10 mins after 5 mins of administration relative to control; assay type: functional; parameters: scale not given: the % may be the effect or the level left; summary of the method: as §2
[19] = system: Mus musculus; assay: Analgesic activity in Swiss albino mouse assessed as reduction of acetic acid-induced writhing at 40 mg/kg, po measured every 10 mins after 5 mins of administration relative to control; assay type: functional; parameters: scale not given: the % may be the effect or the level left; summary of the method: as §2
[20] = target: T5, Prostaglandin G/H synthase 2 (Mus musculus, UniProt Q05769); assay: Inhibition of LPS-induced COX-2 in mouse J774 cells using arachidonic acid as substrate assessed as inhibition of prostaglandin E2 production preincubated for 15 mins followed by substrate addition measured after 30 mins by RIA; assay type: cell-based
T5 sequence (Q05769 whole entry): T3 sequence (whole entry)

[21] = system: Mus musculus; assay: Antiinflammatory activity in Swiss albino mouse assessed as reduction in carrageenan-induced paw edema at 10 mg/kg, po relative to control; assay type: functional; parameters: scale not given: the % may be the effect or the level left
Summary of the method: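 Intraplantar carrageenan, compound po in CMC; volume of right hind paw measured 4 h after carrageenan injection and compared with saline/carrageenan-treated controls; percent oedema reduction.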

[22] = system: Mus musculus; assay: Antihyperalgesic activity in Swiss albino mouse assessed as reduction in carrageenan-induced inflammation at 10 mg/kg, po after 120 mins relative to control; assay type: functional; parameters: scale not given: the % may be the effect or the level left
[23] = system: Mus musculus; assay: Antihyperalgesic activity in Swiss albino mouse assessed as reduction in carrageenan-induced inflammation at 10 mg/kg, po after 90 mins relative to control; assay type: functional; parameters: scale not given: the % may be the effect or the level left
[24] = system: Mus musculus; assay: Antihyperalgesic activity in Swiss albino mouse assessed as reduction in carrageenan-induced inflammation at 10 mg/kg, po after 60 mins relative to control; assay type: functional; parameters: scale not given: the % may be the effect or the level left
[25] = system: Mus musculus; assay: Antihyperalgesic activity in Swiss albino mouse assessed as reduction in carrageenan-induced inflammation at 10 mg/kg, po after 30 mins relative to control; assay type: functional; parameters: scale not given: the % may be the effect or the level left
[26] = system: Mus musculus; assay: Analgesic activity in Swiss albino mouse assessed as reduction of acetic acid-induced writhing at 3 mg/kg, po measured every 10 mins after 5 mins of administration relative to control; assay type: functional; parameters: scale not given: the % may be the effect or the level left; summary of the method: as §2

Structure (SMILES) | IC50 [9] [µM] | IC50 [14] [µM] | inhibition [15] [%] | inhibition [16] [%] | IC50 [20] [µM] | Emax [7] [%] | Activity [8] | Activity [12] | Ratio IC50 [13] | Activity [17] [%] | Activity [18] [%] | Activity [26] [%] | also measured
COc1ccc2cc([C@H](C)C(=O)OCCCCO[N+](=O)[O-])ccc2c1 [NAPROXCINOD] | 0.468 | – | – | – | – | 68 | inactive | – | – | – | – | – | Activity [1]: tde; Activity [2]: tde; Activity [3]: tde; Activity [4]: 368 µM; Activity [5]: 27.6 µM; Activity [6]: 340 µM
Cc1c(CC(=O)NCCCO[N+](=O)[O-])cc(-c2ccc(S(C)(=O)=O)cc2)n1-c1cccc(F)c1 | 1.66 | > 10 | 100 | 0 | 0.25 | 69 | inactive | Dose-dependent effect | > 40 | 0 | 8.6 | – | Activity [19]: 30%
Cc1ccc(-c2cc(C(F)(F)F)nn2-c2ccc(S(N)(=O)=O)cc2)cc1 [CELECOXIB] | – | – | – | – | – | – | – | Dose-dependent effect | – | 59 | – | – | Activity [21]: 17%; Activity [22]: 39%; Activity [23]: 56%; Activity [24]: 75%; Activity [25]: 45%

Further lines, with some results ahead:

IC50 [9] [µM] | IC50 [14] [µM] | inhibition [15] [%] | inhibition [16] [%] | IC50 [20] [µM] | Structure (SMILES) | Emax [7] [%] | Activity [8] | Activity [12] | Ratio IC50 [13] | Activity [17] [%] | Activity [18] [%] | Activity [26] [%] | also measured
– | > 10 | 100 | 0 | – | Cc1c(CC(=O)NCCO)cc(-c2ccc(S(C)(=O)=O)cc2)n1-c1ccc(F)cc1 | – | – | Dose-dependent effect | > 33 | 37 | 61 | – | IC50 [10]: 1.4 µM; IC50 [11]: 1.9 µM
– | > 10 | 89 | 6 | – | Cc1c(CC(=O)NC(CCO[N+](=O)[O-])C(=O)O)cc(-c2ccc(S(C)(=O)=O)cc2)n1-c1ccc(F)cc1 (racemic) | – | inactive | Dose-dependent effect | > 6.2 | 30 | 54 | 0 | –
– | > 10 | 100 | 0 | 0.31 | Cc1c(CC(=O)NCCCO[N+](=O)[O-])cc(-c2ccc(S(C)(=O)=O)cc2)n1-c1ccc(F)cc1 | – | – | Dose-dependent effect | > 32 | 37 | 37 | 17 | –
